# Reference: ChEMBL document CHEMBL3751707, “Silicon Incorporated Morpholine Antifungals: Design, Synthesis, and Biological Evaluation” (ACS Med Chem Lett, 2015)
# Legend:
# Candida tropicalis [1] = test: Antifungal activity against Candida tropicalis ATCC 750 after 72 hrs by broth microdilution method; format: functional; settings: ATCC 750, 72 h
# Outline: (§1)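 CLSI broth microdilution against yeasts (M27-A3) and filamentous fungi (M38-A2). Read-outs: IC50 (concentration giving 50% growth inhibition), MIC, and MFC (minimum fungicidal concentration), all in μg/mL. Assay done twice in triplicate.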
# Candida albicans [2] = test: Antifungal activity against Candida albicans ATCC 10231 after 72 hrs by broth microdilution method; format: functional; settings: ATCC 10231, 72 h; outline: as §1
# Aspergillus niger [3] = test: Antifungal activity against Aspergillus niger ATCC 10578 after 48 hrs by broth microdilution method; format: functional, organism-based; settings: ATCC 10578, 48 h; outline: as §1
# Candida albicans [4] = test: Antifungal activity against Candida albicans ATCC 10231 after 24 to 36 hrs by broth microdilution method; format: functional, organism-based; outline: as §1
# Candida albicans [5] = test: Antifungal activity against Candida albicans ATCC 24433 after 24 to 36 hrs by broth microdilution method; format: functional, organism-based; outline: as §1
# Candida tropicalis [6] = test: Antifungal activity against Candida tropicalis ATCC 750 after 24 to 36 hrs by broth microdilution method; format: functional, organism-based; outline: as §1
# [7] = Toxicity in human RBC assessed as hemolysis upto 128 ug/ml; format: cell-based; settings: erythrocyte
# Candida albicans [8] = test: Antifungal activity against Candida albicans ATCC 24433 after 72 hrs by broth microdilution method; format: functional; settings: ATCC 24433, 72 h; outline: as §1
# [9] = Toxicity in human RBC assessed as partial hemolysis at 256 ug/ml; format: cell-based; settings: erythrocyte
# Cryptococcus neoformans [10] = test: Antifungal activity against Cryptococcus neoformans ATCC 34664 after 24 to 36 hrs by broth microdilution method; format: functional, organism-based; outline: as §1
# Nakaseomyces glabratus [11] = test: Antifungal activity against Candida glabrata NCYC 388 after 72 hrs by broth microdilution method; format: functional; settings: NCYC 388, 72 h; outline: as §1
# Aspergillus niger [12] = test: Antifungal activity against Aspergillus niger ATCC 10578 after 72 hrs by broth microdilution method; format: functional; settings: ATCC 10578, 72 h; outline: as §1
# Nakaseomyces glabratus [13] = test: Antifungal activity against Candida glabrata NCYC 388 after 24 to 36 hrs by broth microdilution method; format: functional, organism-based; outline: as §1
# Cryptococcus neoformans [14] = test: Antifungal activity against Cryptococcus neoformans ATCC 34664 after 72 hrs by broth microdilution method; format: functional; settings: ATCC 34664, 72 h; outline: as §1
# [15] = Metabolic stability in human liver microsomes after 30 mins by LC-MS/MS analysis; format: ADME; settings: read-out: Stability
# Outline: (§2)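 Test compounds were incubated 30 min with liver microsomes (human or mouse, per line), and values are reported as % metabolic stability after 30 min.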
# [16] = Metabolic stability in mouse liver microsomes after 30 mins by LC-MS/MS analysis; format: ADME; settings: read-out: Stability; outline: as §2
Compound,MFC (Candida tropicalis [1]),MFC (Candida albicans [2]),IC50 (Aspergillus niger [3]),MIC (Aspergillus niger [3]),IC50 (Candida albicans [4]),MIC (Candida albicans [4]),IC50 (Candida albicans [5]),MIC (Candida albicans [5]),IC50 (Candida tropicalis [6]),MIC (Candida tropicalis [6]),Activity [7],MFC (Candida albicans [8]),IC50 (Cryptococcus neoformans [10]),MIC (Cryptococcus neoformans [10]),MFC (Nakaseomyces glabratus [11]),MFC (Aspergillus niger [12]),IC50 (Nakaseomyces glabratus [13]),MIC (Nakaseomyces glabratus [13]),MFC (Cryptococcus neoformans [14]),other results
CC(CNC1CCN(C)CC1)Cc1ccc([Si](C)(C)C)cc1 (stereo not given),256 µg/mL,2 µg/mL,4.5 µg/mL,8 µg/mL,1.59 µg/mL,2 µg/mL,5.13 µg/mL,8 µg/mL,1.5 µg/mL,64 µg/mL,Non-toxic,8 µg/mL,6.9 µg/mL,16 µg/mL,16 µg/mL,> 256 µg/mL,5.92 µg/mL,8 µg/mL,16 µg/mL,Activity [9]: Toxic
CC(Cc1ccc([Si](C)(C)C)cc1)CN1CC[Si](C)(C)CC1 (stereo not given),> 256 µg/mL,4 µg/mL,0.5 µg/mL,2 µg/mL,0.45 µg/mL,1 µg/mL,1.25 µg/mL,4 µg/mL,44.8 µg/mL,64 µg/mL,Non-toxic,8 µg/mL,1.98 µg/mL,8 µg/mL,16 µg/mL,> 256 µg/mL,1.75 µg/mL,8 µg/mL,64 µg/mL,remaining at 0.5 h [15]: 44.5%; remaining at 0.5 h [16]: 17.3%
CC(Cc1ccc([Si](C)(C)C)cc1)CN1CCC(O)CC1 (stereo not given),256 µg/mL,4 µg/mL,0.25 µg/mL,0.5 µg/mL,0.19 µg/mL,0.25 µg/mL,0.396 µg/mL,1 µg/mL,0.198 µg/mL,4 µg/mL,Non-toxic,2 µg/mL,0.93 µg/mL,2 µg/mL,8 µg/mL,256 µg/mL,0.196 µg/mL,0.5 µg/mL,16 µg/mL,Activity [9]: Toxic
CC(Cc1ccc(C(C)(C)C)cc1)CN1C[C@@H](C)O[C@@H](C)C1 (stereo not given in full) [FENPROPIMORPH],> 256 µg/mL,2 µg/mL,1 µg/mL,4 µg/mL,0.833 µg/mL,2 µg/mL,0.21 µg/mL,0.5 µg/mL,0.125 µg/mL,2 µg/mL,Non-toxic,4 µg/mL,0.25 µg/mL,1 µg/mL,128 µg/mL,> 256 µg/mL,0.25 µg/mL,1 µg/mL,64 µg/mL,–
CC(Cc1ccc([Si](C)(C)C)cc1)CN1CCOCC1 (stereo not given),16 µg/mL,8 µg/mL,106 µg/mL,128 µg/mL,0.26 µg/mL,0.5 µg/mL,0.74 µg/mL,1 µg/mL,0.5 µg/mL,8 µg/mL,–,8 µg/mL,0.125 µg/mL,0.5 µg/mL,16 µg/mL,> 256 µg/mL,0.144 µg/mL,0.5 µg/mL,2 µg/mL,remaining at 0.5 h [15]: 26%; remaining at 0.5 h [16]: 5.1%
CCN(CC)CC(C)Cc1ccc([Si](C)(C)C)cc1 (stereo not given),256 µg/mL,4 µg/mL,64 µg/mL,256 µg/mL,0.57 µg/mL,2 µg/mL,3.75 µg/mL,8 µg/mL,4.85 µg/mL,16 µg/mL,–,32 µg/mL,1.5 µg/mL,4 µg/mL,> 256 µg/mL,> 256 µg/mL,1.85 µg/mL,4 µg/mL,32 µg/mL,–
OC(Cn1cncn1)(Cn1cncn1)c1ccc(F)cc1F [FLUCONAZOLE],> 256 µg/mL,16 µg/mL,> 256 µg/mL,> 256 µg/mL,4.21 µg/mL,8 µg/mL,0.73 µg/mL,2 µg/mL,64 µg/mL,> 256 µg/mL,–,4 µg/mL,4.6 µg/mL,32 µg/mL,> 256 µg/mL,> 256 µg/mL,16 µg/mL,128 µg/mL,> 256 µg/mL,–
CC(Cc1ccc([Si](C)(C)C)cc1)CN1CCCCC1 (stereo not given),64 µg/mL,32 µg/mL,41.2 µg/mL,64 µg/mL,0.11 µg/mL,0.25 µg/mL,0.12 µg/mL,0.25 µg/mL,1 µg/mL,4 µg/mL,Non-toxic,2 µg/mL,0.0625 µg/mL,0.125 µg/mL,8 µg/mL,128 µg/mL,0.035 µg/mL,0.125 µg/mL,8 µg/mL,–
